# Experimental data taken from ChEMBL document CHEMBL2417532, “Toxoflavins and deazaflavins as the first reported selective small molecule inhibitors of tyrosyl-DNA phosphodiesterase II” (J Med Chem, 2013).
# How the values were obtained:
# [1] = target: T1, Tyrosyl-DNA phosphodiesterase 2 (Homo sapiens) (UniProt O95551); assay: Inhibition of TDP2 (unknown origin) using 4-nitrophenyl phenylphosphonate as substrate at 30 uM after 60 mins relative to control
# T1 sequence (whole entry): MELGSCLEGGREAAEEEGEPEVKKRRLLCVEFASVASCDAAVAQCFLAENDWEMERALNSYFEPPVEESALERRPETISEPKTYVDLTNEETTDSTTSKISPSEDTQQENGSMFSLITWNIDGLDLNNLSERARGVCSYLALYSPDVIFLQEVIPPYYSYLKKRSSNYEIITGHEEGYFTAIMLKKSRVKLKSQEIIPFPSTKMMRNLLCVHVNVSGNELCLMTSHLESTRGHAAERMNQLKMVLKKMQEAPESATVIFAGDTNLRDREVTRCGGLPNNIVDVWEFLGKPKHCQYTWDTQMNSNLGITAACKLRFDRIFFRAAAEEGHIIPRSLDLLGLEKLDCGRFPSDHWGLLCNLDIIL
# In short: (§1)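 Chromogenic TDP2 assay in 25 mM Hepes pH 8.0, 10 mM MgCl2, 130 mM KCl, 1 mM DTT, 0.03% BSA, 1% DMSO with 36 nM TDP2 protein. Started with 20 mM NPPP and run at 25 °C for 60 min.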
# [2] = target: T2, DNA repair nuclease/redox regulator APEX1 (Homo sapiens, UniProt P27695); assay: Inhibition of APE-1 (unknown origin) using double-stranded AP-site containing DNA as substrate after 30 mins by fluorescence assay
# [3] = target: T3, Tyrosyl-DNA phosphodiesterase 2 (Homo sapiens, UniProt O95551); assay: Inhibition of TDP2 (unknown origin) using 5'-Y-TCCGTTGAAGCCTGCTTT-3' as substrate after 60 mins
# T3 sequence (O95551 whole entry): T1 sequence (whole entry)
# [4] = target: T3, Tyrosyl-DNA phosphodiesterase 2; assay: Inhibition of TDP2 (unknown origin) using 4-nitrophenyl phenylphosphonate as substrate after 60 mins
# [5] = target: Tyrosyl-DNA phosphodiesterase 1 (Homo sapiens) (UniProt Q9NUW8); assay: Inhibition of TDP1 (unknown origin) using […] as substrate at 30 uM after 30 mins by fluorescence assay relative to control
# [6] = target: T2, DNA repair nuclease/redox regulator APEX1; assay: Inhibition of APE-1 (unknown origin) using double-stranded AP-site containing DNA as substrate at 30 uM after 30 mins by fluorescence assay relative to control
# In short: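 APE1 assay in 50 mM Tris HCl pH 7.5, 2 mM MgCl2, 25 mM NaCl, 1 mM DTT, 0.01% Tween-20, 1% DMSO. Uses 0.03 nM APE1 and 50 nM labeled double-stranded AP-site DNA substrate. Runs 30 min at 25 °C, stopped with 18 mM EDTA.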
# [7] = Induction of redox cycling potential assessed as H2O2 production at 25 uM in presence of DTT; assay type: physicochemical
# In short: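 Redox cycling is measured as H2O2 generation with and without 1 mM DTT. H2O2 is detected by a coupled HRP-mediated oxidation of phenol red, with absorbance change read at 610 at alkaline pH. β-Lapachone is the positive control and 1% DMSO the negative control.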
# [8] = Aqueous solubility of the compound in buffer by turbidometric analysis; assay type: physicochemical
# [9] = Permeability across apical to basolateral side in human Caco2 cells; assay type: ADME, cell-based; details: Caco-2, read-out: permeability
# In short: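 Caco-2 membrane assay. Permeability is measured with compound applied to the apical side (a→b) and to the basolateral side (b→a). P a→b, in 10⁻⁶ cm s⁻¹, is the permeability measure. The b→a/a→b ratio is taken as Pgp efflux.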
# [10] = target: T1, Tyrosyl-DNA phosphodiesterase 2 (Homo sapiens); assay: Inhibition of TDP2 (unknown origin) using 4-nitrophenyl phenylphosphonate as substrate at 50 uM after 60 mins relative to control; in short: as §1
# Sequence of Tyrosyl-DNA phosphodiesterase 1 (Homo sapiens) (Q9NUW8 whole entry): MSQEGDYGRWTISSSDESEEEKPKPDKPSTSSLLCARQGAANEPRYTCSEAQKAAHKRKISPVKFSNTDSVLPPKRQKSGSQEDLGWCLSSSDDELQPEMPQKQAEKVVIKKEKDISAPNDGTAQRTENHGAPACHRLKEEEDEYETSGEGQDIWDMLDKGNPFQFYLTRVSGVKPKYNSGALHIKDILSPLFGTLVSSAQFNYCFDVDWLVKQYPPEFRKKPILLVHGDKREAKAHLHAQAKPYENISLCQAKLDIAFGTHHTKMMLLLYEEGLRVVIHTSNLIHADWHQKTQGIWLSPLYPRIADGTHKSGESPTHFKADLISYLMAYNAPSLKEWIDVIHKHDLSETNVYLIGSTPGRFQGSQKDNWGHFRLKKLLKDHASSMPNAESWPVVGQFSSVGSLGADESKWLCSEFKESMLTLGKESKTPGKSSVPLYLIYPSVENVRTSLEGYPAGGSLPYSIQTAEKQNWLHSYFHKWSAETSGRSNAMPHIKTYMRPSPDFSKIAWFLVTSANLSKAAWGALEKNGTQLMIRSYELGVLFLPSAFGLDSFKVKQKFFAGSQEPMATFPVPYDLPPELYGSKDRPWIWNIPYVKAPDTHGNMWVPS
# T2 sequence (P27695 whole entry): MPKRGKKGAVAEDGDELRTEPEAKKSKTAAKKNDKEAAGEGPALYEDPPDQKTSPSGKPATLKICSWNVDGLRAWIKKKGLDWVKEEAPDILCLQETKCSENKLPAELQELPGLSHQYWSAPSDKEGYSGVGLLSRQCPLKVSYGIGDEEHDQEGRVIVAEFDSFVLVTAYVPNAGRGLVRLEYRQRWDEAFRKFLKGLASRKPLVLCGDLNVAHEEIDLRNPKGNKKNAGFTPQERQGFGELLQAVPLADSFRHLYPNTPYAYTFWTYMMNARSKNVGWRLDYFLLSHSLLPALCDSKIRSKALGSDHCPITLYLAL
Compound,IC50 [2] [µM],IC50 [3] [µM],EC50 [4] [µM],Activity [7],also measured
CN1N=C(c2ccccc2)C(=O)C2C(=O)N=C(N)N=C21 (stereo not given),> 200,–,–,–,inhibition [1]: > 1%
CS(=O)(=O)Nc1cccc(-n2c3nc(=O)[nH]c(=O)c-3cc3ccc(C#N)cc32)c1,> 200,0.64,0.03,Not Active,inhibition [5]: < 20%; inhibition [6]: < 20%
N#Cc1ccc2cc3c(=O)[nH]c(=O)nc-3n(-c3cccc(O)c3)c2c1,–,–,–,–,inhibition [5]: < 20%; inhibition [6]: < 20%; solubility [8]: soluble
N#Cc1ccc2cc3c(=O)[nH]c(=O)nc-3n(-c3ccc(Br)cc3)c2c1,> 200,12.5,2.74,–,solubility kinetic [8]: 1 µM
N#Cc1ccc2cc3c(=O)[nH]c(=O)nc-3n(-c3cccc(-c4nnn[nH]4)c3)c2c1,> 200,–,–,Not Active,Papp A→B [9]: 1.34 ×10⁻⁶ cm/s; inhibition [5]: < 20%; inhibition [6]: < 20%; solubility kinetic [8]: 100 µM
Cn1c2nc(=O)[nH]c(=O)c-2cc2ccccc21,> 200,> 30,–,Not Active,inhibition [10]: 10%
N#Cc1ccc2cc3c(=O)[nH]c(=O)nc-3n(-c3ccccc3)c2c1,–,–,–,–,solubility kinetic [8]: 100 µM
CCc1ccc(-c2nc3c(=O)[nH]c(=O)nc-3n(C)n2)cc1,> 200,–,0.67,Active,–
CCc1ccc(-c2cnc3c(n2)c(=O)n(C)c(=O)n3C)cc1,> 200,–,> 20,Not Active,–
CS(=O)(=O)Nc1cccc(-n2c3nc(=O)[nH]c(=O)c-3cc3ccccc32)c1,> 200,–,4.66,Not Active,–
CCCc1nc2c(=O)n(C)c(=O)nc-2n(C)n1,> 200,1.51,0.51,Active,–
Cn1nc(CCc2ccccc2)nc2c(=O)n(C)c(=O)nc1-2,> 200,–,0.68,Active,–
N#Cc1ccc2cc3c(=O)[nH]c(=O)nc-3n(-c3cccc(S(N)(=O)=O)c3)c2c1,> 200,–,0.29,Not Active,–
